Measured values reported in ChEMBL document CHEMBL1240362, “Intrapulmonary pharmacokinetics of S-013420, a novel bicyclolide antibacterial, in healthy Japanese subjects” (Antimicrob Agents Chemother, 2010).
Values after ≈ are worked out from the molar mass of the structure shown.

What was measured:
Homo sapiens [1] = assay: Toxicity in healthy human assessed as lymphocytes count in bronchoalveolar fluid at […], po administered as single dose after 12 hrs; type: organism-based, Lung; set-up: route oral; conditions: in vivo
In short: (§1)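 Healthy Japanese male never-smokers, aged 20 to 45 years with normal BMI, got one open-label oral 400 mg suspension dose. Four subjects per time group had one fiber-optic bronchoscopic BAL at the assigned post-dose time. The first aliquot was discarded and the last three were pooled. BAL fluid was held on ice and spun at 400 × g for 5 min at 4°C. Pellet cells were counted by hemocytometer, with a differential count on a stained cytocentrifuge preparation.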

Homo sapiens [2] = assay: Toxicity in healthy human assessed as eosinophil count in bronchoalveolar fluid at […], po administered as single dose after 2 hrs; type: organism-based, Lung; set-up: route oral; conditions: in vivo; in short: as §1
Homo sapiens [3] = assay: Toxicity in healthy human assessed as other cellular fractions in bronchoalveolar fluid at […], po administered as single dose after 10 hrs; type: organism-based, Lung; set-up: route oral; conditions: in vivo; in short: as §1
[4] = Plasma concentration in healthy human at […], po after 10 hrs; type: ADME, organism-based; set-up: route oral
In short: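 Healthy nonsmoking Japanese men, 20-45 y, given one oral 400 mg suspension dose. Blood drawn at 0-72 h, spun at 1,600 × g for 10 min at 4°C, plasma kept at −20°C. Drug measured by validated LC/MS/MS, linear 0.005-5 μg/ml. Values are mean ± SD, n = 28. Cmax, Tmax and t1/2,z are model-independent; AUC0-24 by trapezoidal method.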

[5] = Drug level in alveolar macrophages of healthy human at […], po administered as single dose after 2 hrs; type: ADME, organism-based, Macrophage; set-up: route oral; conditions: read-out: Drug uptake
In short: (§2)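 One oral 400 mg suspension dose; four volunteers lavaged at each time (2-24 h). Cell pellet from the pooled 2nd-4th aspirates was counted (hemocytometer, stained cytospin differential). Drug in cell suspension measured by HPLC, divided by AM volume assuming 2.42 μl/10^6 cells. Cmax and Tmax are model-independent, based on mean concentrations at each time.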

[6] = Drug level in alveolar macrophages of healthy human at […], po administered as single dose after 12 hrs; type: ADME, organism-based, Macrophage; set-up: route oral; conditions: read-out: Drug uptake; in short: as §2
[7] = Drug level in alveolar macrophages of healthy human at […], po administered as single dose after 24 hrs; type: ADME, organism-based, Macrophage; set-up: route oral; conditions: read-out: Drug uptake; in short: as §2
[8] = Ratio of drug level in epithelial lining fluid to plasma in healthy human at […], po administered as single dose after 6 hrs; type: ADME, organism-based; set-up: route oral
In short: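 For each subject, ELF or AM drug level after the single oral 400 mg dose is divided by the plasma level sampled at the BAL time (2-24 h). Ratios are summarized per four-subject group.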

Staphylococcus aureus = assay: Antimicrobial activity against erythromycin-susceptible Staphylococcus aureus; type: functional
Moraxella catarrhalis = assay: Antimicrobial activity against Moraxella catarrhalis; type: functional
[9] = Ratio of AUC (0 to 24 hrs) in plasma of healthy human to MIC90 for Streptococcus pneumoniae; type: functional
[10] = Ratio of AUC (0 to 24 hrs) in […] healthy epithelial lining fluid to MIC90 for Streptococcus pneumoniae; type: functional
[11] = Ratio of AUC (0 to 24 hrs) in […] healthy epithelial lining fluid to MIC90 for Haemophilus influenzae; type: functional
[12] = Ratio of AUC (0 to 24 hrs) in […] healthy epithelial lining fluid to MIC90 for Moraxella catarrhalis; type: functional
[13] = Cmax in plasma of healthy human at 400 mg, po administered as single dose
[14] = Cmax in alveolar macrophages of healthy human at 400 mg, po administered as single dose
[15] = Cmax in epithelial lining fluid of healthy human at 400 mg, po administered as single dose
[16] = Terminal-phase half-life in plasma of healthy human at 400 mg, po administered as single dose; conditions: read-out: beta t1/2 (converted)
[17] = Terminal-phase half-life in epithelial lining fluid of healthy human at 400 mg, po administered as single dose; conditions: read-out: beta t1/2 (converted)
[18] = Ratio of drug level in alveolar macrophages to plasma in healthy human at 400 mg, po administered as single dose after 2 hrs
[19] = Ratio of drug level in alveolar macrophages to plasma in healthy human at 400 mg, po administered as single dose after 4 hrs
[20] = Ratio of drug level in alveolar macrophages to plasma in healthy human at 400 mg, po administered as single dose after 8 hrs
[21] = Ratio of drug level in alveolar macrophages to plasma in healthy human at 400 mg, po administered as single dose after 24 hrs
[22] = Ratio of drug level in epithelial lining fluid to plasma in healthy human at 400 mg, po administered as single dose after 10 hrs
[23] = Ratio of drug level in epithelial lining fluid to plasma in healthy human at 400 mg, po administered as single dose after 12 hrs
[24] = Ratio of drug level in epithelial lining fluid to plasma in healthy human at 400 mg, po administered as single dose after 24 hrs
[25] = AUC (0 to 24 hrs) in alveolar macrophages of healthy human at 400 mg, po administered as single dose by linear trapezoidal method
Homo sapiens [26] = assay: Toxicity in healthy human assessed as eosinophil count in bronchoalveolar fluid at 400 mg, po administered as single dose after 4 hrs; conditions: in vivo
Homo sapiens [27] = assay: Toxicity in healthy human assessed as eosinophil count in bronchoalveolar fluid at 400 mg, po administered as single dose after 8 hrs; conditions: in vivo
[28] = Ratio of alveolar macrophages AUC (0 to 24 hrs) to plasma AUC (0 to 24 hrs) in healthy human at 400 mg, po administered as single dose
Homo sapiens [29] = assay: Toxicity in healthy human assessed as other cellular fractions in bronchoalveolar fluid at 400 mg, po administered as single dose after 2 hrs; conditions: in vivo
Homo sapiens [30] = assay: Toxicity in healthy human assessed as alveolar macrophage count in bronchoalveolar fluid at 400 mg, po administered as single dose after 2 hrs; conditions: in vivo
Homo sapiens [31] = assay: Toxicity in healthy human assessed as alveolar macrophage count in bronchoalveolar fluid at 400 mg, po administered as single dose after 4 hrs; conditions: in vivo
Homo sapiens [32] = assay: Toxicity in healthy human assessed as alveolar macrophage count in bronchoalveolar fluid at 400 mg, po administered as single dose after 24 hrs; conditions: in vivo

CC[C@H]1OC(=O)[C@H](C)C(=O)[C@H](C)[C@@H](O[C@@H]2O[C@H](C)C[C@H](N(C)C)[C@H]2O)[C@@]2(C)C[C@@H](C)/C(=N\C(C)=O)[C@H](C)[C@@H](OC/C(=N\OCc3ccc(-n4cccn4)nc3)CO2)[C@]1(C)O [MODITHROMYCIN]
Activity (Homo sapiens [1]): 13.3% | Activity (Homo sapiens [2]): 0% | Activity (Homo sapiens [3]): 0.5% | concentration at 10 h [4]: 0.429 µg/mL | concentration at 2 h [5]: 61 µg/mL | concentration at 12 h [6]: 176 µg/mL | concentration at 24 h [7]: 68 µg/mL | Kp at 6 h [8]: 27 | MIC90 (Staphylococcus aureus): 0.25 µg/mL (≈ 0.297 µM) | MIC90 (Moraxella catarrhalis): 0.5 µg/mL (≈ 0.595 µM) | RatioAUC/MIC [9]: 83.6 | RatioAUC/MIC [10]: 1699.2 | RatioAUC/MIC [11]: 26.6 | RatioAUC/MIC [12]: 424.8 | Cmax [13]: 0.687 µg/mL | Cmax [14]: 176 µg/mL | Cmax [15]: 16.8 µg/mL | half-life [16]: 17.5 h | half-life [17]: 14.8 h | Kp at 2 h [18]: 93 | Kp at 4 h [19]: 201 | Kp at 8 h [20]: 283 | Kp at 24 h [21]: 232 | Kp at 10 h [22]: 23.2 | Kp at 12 h [23]: 13.8 | Kp at 24 h [24]: 21.3 | AUC(0-t) at 24 h [25]: 2560 µg·h/mL | Activity (Homo sapiens [26]): 0.1% | Activity (Homo sapiens [27]): 0.3% | Kp [28]: 245 | Activity (Homo sapiens [29]): 0% | Activity (Homo sapiens [30]): 84.8% | Activity (Homo sapiens [31]): 87.1% | Activity (Homo sapiens [32]): 89.3%
